Holding throughout (type): functional
The test system of one assay is Bacillus subtilis. Nature of the assay: Antibacterial activity against Bacillus subtilis after 24 hrs by broth dilution method. A digest of the protocol: (§1)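 MIC by broth dilution (NCCLS 1982) in nutrient broth, test compound serially diluted across tubes 1–9. Each tube receives 0.5 ml overnight culture. Incubation 37 °C for 24 h, then turbidity read. DMSO as negative control, ciprofloxacin as reference.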

Assay [1] deals with Lysinibacillus sphaericus. In words: Antibacterial activity against Bacillus sphaericus after 24 hrs by broth dilution method. A digest of the protocol:
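Broth dilution per NCCLS 1982: test agent serially diluted across tubes 1–9 of sterile nutrient broth; 0.5 ml overnight culture added to each tube; incubated at 37 °C for 24 h, then turbidity read to give the minimum inhibitory concentration. DMSO served as negative control; ciprofloxacin run alongside.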
A general note: Dilution methods test growth across graded concentrations, often in twofold steps.

The next assay deals with Staphylococcus aureus. In words: Antibacterial activity against Staphylococcus aureus after 24 hrs by broth dilution method. A digest of the protocol:
as §1

The test system of the next assay is Pseudomonas aeruginosa. Nature of the assay: Antibacterial activity against Pseudomonas aeruginosa after 24 hrs by broth dilution method. A digest of the protocol: as §1
The subject of the next assay is Klebsiella aerogenes. In words: Antibacterial activity against Klebsiella aerogenes after 24 hrs by broth dilution method. The essentials:
as §1

Assay [2] concerns Chromobacterium violaceum. In words: Antibacterial activity against Chromobacterium violaceum after 24 hrs by broth dilution method. The essentials:
as §1

Converted amounts (≈) assume the structure as drawn. The source made the active and inactive calls. No cut-off for these calls is given here.

What is called MIC is the lowest concentration found to suppress growth.

Regarding `CCc1nc2c3c(cc(F)c2n1C)c(=O)c(C(=O)NC)cn3CC`, the MIC entry (in the assay on Bacillus subtilis; in assay [1]; with Staphylococcus aureus; in the assay on Pseudomonas aeruginosa; in the assay with Klebsiella aerogenes; in assay [2]) was “inactive” in each case.

`CNC(=O)c1cn2c(-c3ccco3)nc3c(NC)c(F)cc(c1=O)c32`: the MIC in the assay on Bacillus subtilis was found to be 6.25 µg/mL (≈ 18.4 µM); in assay [1] it was 25 µg/mL (≈ 73.5 µM); in the assay with Staphylococcus aureus, 6.25 µg/mL (≈ 18.4 µM); against Pseudomonas aeruginosa, 12.5 µg/mL (≈ 36.7 µM); in assay [2] it was 6.25 µg/mL (≈ 18.4 µM). Moreover, the MIC result in the assay with Klebsiella aerogenes is “inactive”.

`CNC(=O)c1cn2c(-c3ccc(O)cc3)nc3c(NC)c(F)cc(c1=O)c32`: the MIC in the assay on Bacillus subtilis was 12.5 µg/mL (≈ 34.1 µM); in assay [1], 25 µg/mL (≈ 68.2 µM); with Staphylococcus aureus it was 25 µg/mL (≈ 68.2 µM); in assay [2], 25 µg/mL (≈ 68.2 µM). For the same compound, the MIC result in the assay with Pseudomonas aeruginosa and with Klebsiella aerogenes was “inactive” throughout.

For the compound `CNC(=O)c1cn2c(-c3ccc(OC)cc3)nc3c(NC)c(F)cc(c1=O)c32`, the minimal inhibitory concentration (MIC) against Bacillus subtilis stood at 12.5 µg/mL (≈ 32.9 µM); in assay [1] it was 12.5 µg/mL (≈ 32.9 µM); in the assay on Staphylococcus aureus, 25 µg/mL (≈ 65.7 µM); with Pseudomonas aeruginosa, 6.25 µg/mL (≈ 16.4 µM); in assay [2], 25 µg/mL (≈ 65.7 µM). For the same compound, the MIC entry with Klebsiella aerogenes was “inactive”.

As to `CNC(=O)c1cn2c(-c3ccccc3)nc3c(NC)c(F)cc(c1=O)c32`, the MIC worked out at 12.5 µg/mL (≈ 35.7 µM) in the assay with Bacillus subtilis; 25 µg/mL (≈ 71.4 µM) in assay [1]; 6.25 µg/mL (≈ 17.8 µM) against Staphylococcus aureus; 12.5 µg/mL (≈ 35.7 µM) against Pseudomonas aeruginosa; 12.5 µg/mL (≈ 35.7 µM) in assay [2]. Besides, the MIC result in the assay on Klebsiella aerogenes is “inactive”.

For the compound `CCCCc1nc2c3c(cc(F)c2n1C)c(=O)c(C(=O)NC)cn3CC`, the MIC entry (with Bacillus subtilis; in assay [1]; with Staphylococcus aureus) was “inactive” throughout. For the same compound, the MIC came to 12.5 µg/mL (≈ 34.9 µM) in the assay on Pseudomonas aeruginosa, 25 µg/mL (≈ 69.8 µM) in the assay on Klebsiella aerogenes and 25 µg/mL (≈ 69.8 µM) in assay [2].

As for `CNC(=O)c1cn2c(-c3ccc(C)cc3)nc3c(NC)c(F)cc(c1=O)c32`, the MIC against Bacillus subtilis was 25 µg/mL (≈ 68.6 µM); in assay [1], 12.5 µg/mL (≈ 34.3 µM); with Staphylococcus aureus, 12.5 µg/mL (≈ 34.3 µM); in the assay with Pseudomonas aeruginosa, 6.25 µg/mL (≈ 17.2 µM); in assay [2], 6.25 µg/mL (≈ 17.2 µM). Moreover, the MIC result in the assay on Klebsiella aerogenes is “inactive”.

In the case of `O=C(O)c1cn(C2CC2)c2cc(N3CCNCC3)c(F)cc2c1=O` [CIPROFLOXACIN], the MIC came to 0.78 µg/mL (≈ 2.35 µM) against Bacillus subtilis; 0.78 µg/mL (≈ 2.35 µM) in assay [1]; 0.39 µg/mL (≈ 1.18 µM) against Staphylococcus aureus; 0.78 µg/mL (≈ 2.35 µM) against Pseudomonas aeruginosa; 0.78 µg/mL (≈ 2.35 µM) with Klebsiella aerogenes; 0.39 µg/mL (≈ 1.18 µM) in assay [2].

`CNC(=O)c1cn2c(-c3ccc(Cl)cc3)nc3c(NC)c(F)cc(c1=O)c32`: the MIC with Bacillus subtilis was 25 µg/mL (≈ 65 µM); in assay [1] it was 25 µg/mL (≈ 65 µM); in the assay on Staphylococcus aureus it was 25 µg/mL (≈ 65 µM); against Pseudomonas aeruginosa it was 25 µg/mL (≈ 65 µM); in assay [2] it was 6.25 µg/mL (≈ 16.2 µM). In addition, in the assay with Klebsiella aerogenes, the MIC result is “inactive”.

Consider `CCn1cc(C(=O)NC)c(=O)c2cc(F)c3c(nc(CC(C)C)n3C)c21`, for which the MIC result (in the assay with Bacillus subtilis; in assay [1]; with Staphylococcus aureus) was “inactive” throughout. The MIC with Pseudomonas aeruginosa came to 25 µg/mL (≈ 69.8 µM); in the assay on Klebsiella aerogenes, 12.5 µg/mL (≈ 34.9 µM); in assay [2], 25 µg/mL (≈ 69.8 µM).

Consider `CCCCCc1nc2c3c(cc(F)c2n1C)c(=O)c(C(=O)NC)cn3CC`, for which the MIC against Bacillus subtilis was 25 µg/mL (≈ 67.1 µM); in assay [1] it was 50 µg/mL (≈ 134 µM); against Staphylococcus aureus it was 25 µg/mL (≈ 67.1 µM); against Pseudomonas aeruginosa, 25 µg/mL (≈ 67.1 µM); in the assay on Klebsiella aerogenes, 12.5 µg/mL (≈ 33.6 µM); in assay [2], 25 µg/mL (≈ 67.1 µM).

Take `CNC(=O)c1cn2c(-c3ccc(F)cc3)nc3c(NC)c(F)cc(c1=O)c32`: the MIC in the assay on Bacillus subtilis was 25 µg/mL (≈ 67.9 µM); in assay [1] it was 25 µg/mL (≈ 67.9 µM); against Staphylococcus aureus, 25 µg/mL (≈ 67.9 µM); in the assay on Pseudomonas aeruginosa, 25 µg/mL (≈ 67.9 µM); in assay [2], 6.25 µg/mL (≈ 17 µM). Besides, the MIC result in the assay on Klebsiella aerogenes is “inactive”.

As to `CCn1cc(C(=O)NC)c(=O)c2cc(F)c3c(nc(C(C)C)n3C)c21`, the MIC amounted to 12.5 µg/mL (≈ 36.3 µM) with Bacillus subtilis; 25 µg/mL (≈ 72.6 µM) in assay [1]; 50 µg/mL (≈ 145 µM) with Staphylococcus aureus; 50 µg/mL (≈ 145 µM) in the assay on Pseudomonas aeruginosa; 50 µg/mL (≈ 145 µM) with Klebsiella aerogenes; 12.5 µg/mL (≈ 36.3 µM) in assay [2].

In the case of `CCCc1nc2c3c(cc(F)c2n1C)c(=O)c(C(=O)NC)cn3CC`, the MIC in the assay on Bacillus subtilis came to 12.5 µg/mL (≈ 36.3 µM); in assay [1], 50 µg/mL (≈ 145 µM); in the assay with Staphylococcus aureus it was 25 µg/mL (≈ 72.6 µM); in the assay on Pseudomonas aeruginosa it was 25 µg/mL (≈ 72.6 µM); in the assay on Klebsiella aerogenes, 12.5 µg/mL (≈ 36.3 µM); in assay [2] it was 25 µg/mL (≈ 72.6 µM).

For `CCCCCCc1nc2c3c(cc(F)c2n1C)c(=O)c(C(=O)NC)cn3CC`, the MIC entry (with Bacillus subtilis; in assay [1]; with Staphylococcus aureus) was “inactive” throughout. Besides, the MIC with Pseudomonas aeruginosa came to 50 µg/mL (≈ 129 µM); in the assay with Klebsiella aerogenes, 50 µg/mL (≈ 129 µM); in assay [2], 25 µg/mL (≈ 64.7 µM).

For the compound `CNC(=O)c1cn2c(-c3ccc(N(C)C)cc3)nc3c(NC)c(F)cc(c1=O)c32`, the MIC in the assay with Bacillus subtilis was determined as 25 µg/mL (≈ 63.5 µM); in assay [1] it was 25 µg/mL (≈ 63.5 µM); in the assay with Staphylococcus aureus, 12.5 µg/mL (≈ 31.8 µM); in the assay with Pseudomonas aeruginosa, 6.25 µg/mL (≈ 15.9 µM); with Klebsiella aerogenes, 25 µg/mL (≈ 63.5 µM); in assay [2], 12.5 µg/mL (≈ 31.8 µM).

In the case of `CNC(=O)c1cn2c(-c3ccc([N+](=O)[O-])cc3)nc3c(NC)c(F)cc(c1=O)c32`, the MIC in the assay on Bacillus subtilis is 12.5 µg/mL (≈ 31.6 µM); in assay [1] it was 12.5 µg/mL (≈ 31.6 µM); with Staphylococcus aureus it was 12.5 µg/mL (≈ 31.6 µM); in assay [2] it was 25 µg/mL (≈ 63.2 µM). Besides, the MIC result with Pseudomonas aeruginosa and in the assay on Klebsiella aerogenes was “inactive” throughout.

The values are drawn from ChEMBL document CHEMBL1137711, “Design, synthesis, structure-activity relationship and antibacterial activity series of novel imidazo fused quinolone carboxamides” (2009).
